Assays:
[1] = Drug excretion in urine of female Sprague-Dawley rat at 15 mg/kg, po administered as single dose by liquid scintillation counting; assay type: ADME, organism-based; set-up: dose 15 mg/kg, dosed compound name [14C]Sunitinib, route oral; conditions: in vivo
[2] = Cmax in male Sprague-Dawley rat plasma at 15 mg/kg, po administered as single dose by LC/MS/MS analysis; assay type: ADME, organism-based; set-up: dose 15 mg/kg, dosed compound name [14C]Sunitinib, route oral
Method in brief: (§1)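 Single dose of [14C]sunitinib L-malate as free base, 50 µCi/kg. IV dose was 5 mg/kg by tail vein in 5 females. Oral dose was 15 mg/kg by gavage in 3 females and 3 males. Total radioactivity was by scintillation counting. […] Cmax was read from raw data, t½ by log-linear regression, AUC by linear trapezoidal rule.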

[3] = Terminal half life in human plasma at 50 mg, po administered as single dose by LC/MS/MS analysis; assay type: ADME, organism-based; set-up: dosed compound name [14C]Sunitinib; conditions: read-out: beta t1/2 (converted)
[4] = Tmax in male Sprague-Dawley rat plasma at 15 mg/kg, po administered as single dose by LC/MS/MS analysis; assay type: ADME, organism-based; set-up: dose 15 mg/kg, dosed compound name [14C]Sunitinib, route oral
[5] = Terminal half life in male cynomolgus monkey plasma at 6 mg/kg, po administered as single dose by LC/MS/MS analysis; assay type: ADME, organism-based, Macaca fascicularis; set-up: dose 6 mg/kg, dosed compound name [14C]Sunitinib, route oral; conditions: read-out: beta t1/2 (converted)
[6] = Apparent terminal half life in female Sprague-Dawley rat plasma at 15 mg/kg, po administered as single dose by LC/MS/MS analysis; assay type: ADME, organism-based; set-up: dose 15 mg/kg, dosed compound name [14C]Sunitinib, route oral; conditions: read-out: t1/2 lambda z (converted); method in brief: as §1
[7] = Cmax in human plasma at 50 mg, po administered as single dose by LC/MS/MS analysis; assay type: ADME, organism-based; set-up: dose 50 mg, route oral, dosed compound name [14C]Sunitinib
Method in brief: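 This was an open-label, single-dose, single-centre phase I study in eight male subjects. Each received one oral 50 mg dose of [14C]sunitinib (100 µCi). Plasma sunitinib was measured by a validated LC-MS-MS method. Cmax was read directly from the raw concentration–time data.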

[8] = Drug excretion in feces of female Sprague-Dawley rat at 5 mg/kg, iv administered as single dose by liquid scintillation counting; assay type: ADME, organism-based; set-up: dose 5 mg/kg, dosed compound name [14C]Sunitinib, route intravenous; conditions: in vivo
[9] = Cmax in male cynomolgus monkey plasma at 6 mg/kg, po administered as single dose by LC/MS/MS analysis; assay type: ADME, organism-based, Macaca fascicularis; set-up: dose 6 mg/kg, dosed compound name [14C]Sunitinib, route oral
Method in brief: (§2)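 Cynomolgus monkeys were given a single oral gavage of [14C]sunitinib L-malate at 6 mg/kg (37 µCi/kg). Heparinized femoral-vein blood was taken at pre-dose and 0.5–336 h. […] Cmax was read directly from the raw concentration data.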

[10] = Drug excretion in feces of human at 50 mg, po administered as single dose by liquid scintillation counting; conditions: in vivo
[11] = Tmax in female cynomolgus monkey plasma at 6 mg/kg, po administered as single dose by LC/MS/MS analysis; assay type: ADME, organism-based, Macaca fascicularis; set-up: dose 6 mg/kg, dosed compound name [14C]Sunitinib, route oral
[12] = Tmax in human plasma at 50 mg, po administered as single dose by LC/MS/MS analysis; assay type: ADME, organism-based; set-up: dosed compound name [14C]Sunitinib
[13] = Drug excretion in urine of female Sprague-Dawley rat at 5 mg/kg, iv administered as single dose by liquid scintillation counting; assay type: ADME, organism-based; set-up: dose 5 mg/kg, dosed compound name [14C]Sunitinib, route intravenous; conditions: in vivo
[14] = Tmax in female Sprague-Dawley rat plasma at 15 mg/kg, po administered as single dose by LC/MS/MS analysis; assay type: ADME, organism-based; set-up: dose 15 mg/kg, dosed compound name [14C]Sunitinib, route oral
[15] = Apparent terminal half life in male Sprague-Dawley rat plasma at 15 mg/kg, po administered as single dose by LC/MS/MS analysis; assay type: ADME, organism-based; set-up: dose 15 mg/kg, dosed compound name [14C]Sunitinib, route oral; conditions: read-out: t1/2 lambda z (converted); method in brief: as §1
[16] = Apparent terminal half life in female Sprague-Dawley rat plasma at 5 mg/kg, iv administered as single dose by LC/MS/MS analysis; assay type: ADME, organism-based; set-up: dose 5 mg/kg, dosed compound name [14C]Sunitinib, route intravenous; conditions: read-out: t1/2 lambda z (converted); method in brief: as §1
[17] = Apparent oral clearance in human plasma at 50 mg, po administered as single dose by LC/MS/MS analysis; assay type: ADME, organism-based; set-up: dosed compound name [14C]Sunitinib
[18] = AUC (0 to infinity) in female Sprague-Dawley rat plasma at 15 mg/kg, po administered as single dose by LC/MS/MS analysis; assay type: ADME, organism-based; set-up: time infinity, dose 15 mg/kg, dosed compound name [14C]Sunitinib, route oral; method in brief: as §1
[19] = Cmax in female Sprague-Dawley rat plasma at 15 mg/kg, po administered as single dose by LC/MS/MS analysis; assay type: ADME, organism-based; set-up: dose 15 mg/kg, dosed compound name [14C]Sunitinib, route oral; method in brief: as §1
[20] = AUC (0 to infinity) in female Sprague-Dawley rat plasma at 5 mg/kg, iv administered as single dose by LC/MS/MS analysis; assay type: ADME, organism-based; set-up: time infinity, dose 5 mg/kg, dosed compound name [14C]Sunitinib, route intravenous; method in brief: as §1
[21] = Volume of distribution at steady state in female Sprague-Dawley rat plasma at 5 mg/kg, iv administered as single dose by LC/MS/MS analysis; assay type: ADME, organism-based; set-up: dose 5 mg/kg, dosed compound name [14C]Sunitinib, route intravenous; conditions: read-out: Vdss
[22] = Drug excretion in urine of male cynomolgus monkey at 6 mg/kg, po administered as single dose by liquid scintillation counting; assay type: ADME, organism-based, Macaca fascicularis; set-up: dose 6 mg/kg, dosed compound name [14C]Sunitinib, route oral; conditions: in vivo
[23] = Drug excretion in feces of female cynomolgus monkey at 6 mg/kg, po administered as single dose by liquid scintillation counting; assay type: ADME, organism-based, Macaca fascicularis; set-up: dose 6 mg/kg, dosed compound name [14C]Sunitinib, route oral; conditions: in vivo
[24] = Drug excretion in feces of male Sprague-Dawley rat at 15 mg/kg, po administered as single dose by liquid scintillation counting; assay type: ADME, organism-based; set-up: dose 15 mg/kg, dosed compound name [14C]Sunitinib, route oral; conditions: in vivo
[25] = Drug excretion in feces of male cynomolgus monkey at 6 mg/kg, po administered as single dose by liquid scintillation counting; assay type: ADME, organism-based, Macaca fascicularis; set-up: dose 6 mg/kg, dosed compound name [14C]Sunitinib, route oral; conditions: in vivo
[26] = AUC (0 to infinity) in male cynomolgus monkey plasma at 6 mg/kg, po administered as single dose by LC/MS/MS analysis; assay type: ADME, organism-based, Macaca fascicularis; set-up: time infinity, dose 6 mg/kg, dosed compound name [14C]Sunitinib, route oral
Method in brief: (§3)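 Cynomolgus monkeys of both sexes received one oral gavage of [14C]sunitinib L-malate at 6 mg/kg (37 µCi/kg). Femoral-vein blood was taken into heparin from 0.5 to 336 h. Plasma was kept cold and protected from light, then stored at -80 °C. Total radioactivity was by scintillation counting and sunitinib by methanol-extraction LC-MS-MS. Cmax was from raw data, t½ from the log-linear terminal slope, AUC(0-∞) by linear trapezoidal rule.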

[27] = AUC (0 to infinity) in female cynomolgus monkey plasma at 6 mg/kg, po administered as single dose by LC/MS/MS analysis; assay type: ADME, organism-based, Macaca fascicularis; set-up: time infinity, dose 6 mg/kg, dosed compound name [14C]Sunitinib, route oral; method in brief: as §3
[28] = Cmax in female cynomolgus monkey plasma at 6 mg/kg, po administered as single dose by LC/MS/MS analysis; assay type: ADME, organism-based, Macaca fascicularis; set-up: dose 6 mg/kg, dosed compound name [14C]Sunitinib, route oral; method in brief: as §2
[29] = Tmax in male cynomolgus monkey plasma at 6 mg/kg, po administered as single dose by LC/MS/MS analysis; assay type: ADME, organism-based, Macaca fascicularis; set-up: dose 6 mg/kg, dosed compound name [14C]Sunitinib, route oral
[30] = Terminal half life in female cynomolgus monkey plasma at 6 mg/kg, po administered as single dose by LC/MS/MS analysis; assay type: ADME, organism-based, Macaca fascicularis; set-up: dose 6 mg/kg, dosed compound name [14C]Sunitinib, route oral; conditions: read-out: beta t1/2 (converted)
[31] = AUC (0 to infinity) in human plasma at 50 mg, po administered as single dose by LC/MS/MS analysis; assay type: ADME, organism-based; set-up: dose 50 mg, route oral, time infinity, dosed compound name [14C]Sunitinib
Method in brief: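 Open-label phase I study in 8 subjects given one 50 mg oral dose of [14C]sunitinib (100 µCi). Plasma total radioactivity was counted by scintillation on triplicate 0.25 mL aliquots. Sunitinib was quantified by LC-MS-MS. Noncompartmental analysis: Cmax read directly, terminal t½ = ln(2)/slope of the log-concentration regression, AUC by linear trapezoidal rule to the last detectable concentration.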

[32] = Clearance in female Sprague-Dawley rat plasma at 5 mg/kg, iv administered as single dose by LC/MS/MS analysis; assay type: ADME, organism-based; set-up: dose 5 mg/kg, dosed compound name [14C]Sunitinib, route intravenous
Method in brief: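 Female rats (5) were given a single tail-vein bolus of [14C]sunitinib L-malate at 5 mg/kg free base (50 µCi/kg). […] Parameters were noncompartmental, with AUC by the linear trapezoidal rule.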

[33] = Drug excretion in urine of human at 50 mg, po administered as single dose by liquid scintillation counting; conditions: in vivo
[34] = Drug excretion in feces of female Sprague-Dawley rat at 15 mg/kg, po administered as single dose by liquid scintillation counting; assay type: ADME, organism-based; set-up: dose 15 mg/kg, dosed compound name [14C]Sunitinib, route oral; conditions: in vivo
[35] = AUC (0 to infinity) in male Sprague-Dawley rat plasma at 15 mg/kg, po administered as single dose by LC/MS/MS analysis; assay type: ADME, organism-based; set-up: time infinity, dose 15 mg/kg, dosed compound name [14C]Sunitinib, route oral; method in brief: as §1
[36] = Retention time of compound by LC/MS/MS analysis; assay type: physicochemical; set-up: dosed compound name [14C]Sunitinib
[37] = Drug excretion in urine of female cynomolgus monkey at 6 mg/kg, po administered as single dose by liquid scintillation counting; assay type: ADME, organism-based, Macaca fascicularis; set-up: dose 6 mg/kg, dosed compound name [14C]Sunitinib, route oral; conditions: in vivo
[38] = Drug excretion in urine of male Sprague-Dawley rat at 15 mg/kg, po administered as single dose by liquid scintillation counting; assay type: ADME, organism-based; set-up: dose 15 mg/kg, dosed compound name [14C]Sunitinib, route oral; conditions: in vivo
[39] = Cmax in female Sprague-Dawley rat plasma at 5 mg/kg, iv administered as single dose by LC/MS/MS analysis; assay type: ADME, organism-based; set-up: dose 5 mg/kg, dosed compound name [14C]Sunitinib, route intravenous; method in brief: as §1

Which results are given for `CCN(CC)CCNC(=O)c1c(C)[nH]c(/C=C2\C(=O)Nc3ccc(F)cc32)c1C` [SUNITINIB]?
Compound recovery [1]: 0.6%; Cmax [2]: 963 ng/mL; half-life [3]: 50.9 h; Tmax [4]: 3 h; half-life [5]: 18 h; half-life [6]: 7.2 h; Cmax [7]: 24.4 ng/mL; Compound recovery [8]: 22.6%; Cmax [9]: 92 ng/mL; Compound recovery [10]: 13.6%; Tmax [11]: 4 h; Tmax [12]: 8 h; Compound recovery [13]: 0.3%; Tmax [14]: 4 h; half-life [15]: 8 h; half-life [16]: 7.4 h; CL/F [17]: 832 mL/min; AUC(0-inf) [18]: 24000 ng·h/mL; Cmax [19]: 1250 ng/mL; AUC(0-inf) [20]: 7200 ng·h/mL; Vd [21]: 3.36 L/kg; Compound recovery [22]: 0.2%; Compound recovery [23]: 9.2%; Compound recovery [24]: 5.8%; Compound recovery [25]: 8.8%; AUC(0-inf) [26]: 1450 ng·h/mL; AUC(0-inf) [27]: 1100 ng·h/mL; Cmax [28]: 83 ng/mL; Tmax [29]: 5 h; half-life [30]: 16 h; AUC(0-inf) [31]: 1060 ng·h/mL; clearance [32]: 13 mL/min/kg; Compound recovery [33]: 6.4%; Compound recovery [34]: 11.5%; AUC(0-inf) [35]: 11800 ng·h/mL; Retention_time [36]: 4 min; Compound recovery [37]: 0.2%; Compound recovery [38]: 0.5%; Cmax [39]: 1820 ng/mL
